The results in this text go back to ChEMBL document CHEMBL1141214, “Use of structure-based drug design approaches to obtain novel anthranilic acid acyl carrier protein synthase inhibitors” (J Med Chem, 2005).

Values after ≈ are worked out from the molar mass of the structure shown. Values joined by “and” are separate entries in the source; they are usually repeats but may differ in a detail not shown here. Identical values can stand only once.

In assay [1] the test system is Escherichia coli. Description: Inhibitory activity against Escherichia coli. Format: functional. The method, boiled down: (§1)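 Broth microdilution per NCCLS in Mueller-Hinton II broth; serial dilutions in microtiter wells, inoculum 10⁵ CFU/mL, 100 μL final. Incubated 18–22 h at 35 °C in ambient air. MIC taken as lowest concentration giving complete visible growth inhibition by unaided eye.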

Assay [2] has as its system Streptococcus pneumoniae. Description: Inhibitory activity against penicillin-resistant Streptococcus pneumoniae penR. The format is functional. The method, boiled down:
(§2)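 Broth microdilution per NCCLS in Mueller-Hinton II broth; serial compound dilutions inoculated to 10⁵ CFU/mL, incubated 18–22 h at 35 °C in ambient air. MIC taken as lowest concentration completely inhibiting visible growth (unaided eye).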

For assay [3], the system named is Enterococcus faecalis. Description: Inhibitory activity against vancomycin-resistant Enterococcus faecalis VRE. Format: functional. In outline:
as §2

Assay [4] concerns the target T1, Holo-[acyl-carrier-protein] synthase (Bacillus subtilis (strain 168), UniProt P96618).
T1 sequence (P96618 whole entry): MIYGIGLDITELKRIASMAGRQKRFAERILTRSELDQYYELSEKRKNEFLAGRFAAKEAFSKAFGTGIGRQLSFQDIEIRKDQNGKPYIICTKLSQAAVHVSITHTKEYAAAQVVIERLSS
Description: Inhibitory activity against Bacillus subtilis AcpS by HTRF assay.

In assay [5] the test system is Staphylococcus aureus. Description: Inhibitory activity against methicillin-resistant Staphylococcus aureus MRSA. Format: functional. In outline: as §2
In assay [6] the test system is Candida albicans. Description: Inhibitory activity against Candida albicans. The format is functional. The method, boiled down: as §1
The subject of assay [7] is Bacillus subtilis. Description: Inhibitory activity against Bacillus subtilis 168. The format is functional. In outline: as §1

In the case of `C/C(=C\c1ccc(Cl)cc1)C(=O)Nc1cc(Cl)ccc1C(=O)O`, the MIC was above 128 µg/mL in assay [1]; 32 µg/mL (≈ 91.4 µM) in assay [2]; 64 µg/mL (≈ 183 µM) in assay [3]; 32 µg/mL (≈ 91.4 µM) in assay [5]; above 128 µg/mL in assay [6]; 32 µg/mL (≈ 91.4 µM) in assay [7]. In assay [4], the half-maximal inhibitory concentration (IC50) was 32300 nM.
Regarding `CC(Cc1ccccc1)C(=O)Nc1ccc(Cl)cc1C(=O)O` (configuration not stated), the IC50 in assay [4] is 2830 nM and 2800 nM.
With `CSC(Cc1ccc(Cl)cc1)C(=O)Nc1ccc(Cl)cc1C(=O)O` (configuration not stated), the MIC is above 128 µg/mL in assay [1]; 64 µg/mL (≈ 167 µM) in assay [2]; 128 µg/mL (≈ 333 µM) in assay [3]; 64 µg/mL (≈ 167 µM) in assay [5]; above 128 µg/mL in assay [6]; 64 µg/mL (≈ 167 µM) in assay [7]. In assay [4], the IC50 was 1430 nM and 1400 nM.
`NS(=O)(=O)c1cc(C(=O)O)c(NCc2ccco2)cc1Cl` [FUROSEMIDE] had an IC50 in assay [4] of 12700 nM.
On the same count and under the same terms, under `O=C(O)c1cc(Cl)ccc1NC(=O)c1cccc2c1-c1ccccc1C2=O` stands 821 nM and 820 nM.

In general, MIC refers to the least concentration at which growth counts as inhibited. As usually defined, the IC50 is the concentration needed to halve the response being measured. The low end stands for greater potency, the high end for weaker potency.
